Results reported in ChEMBL document CHEMBL1141651, “Discovery of a potent, selective, and orally active proteasome inhibitor for the treatment of cancer” (J Med Chem, 2008).

Columns and labels:
[1] = Half life in CD1 mouse at 4 mg/kg, iv; format: ADME, organism-based; design: dose 4 mg/kg, route intravenous; conditions: in vivo
How it was run: (§1)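 Female Sprague–Dawley rats and CD-1 mice each received a single iv or oral (po) dose. Terminal half-life and systemic clearance were estimated from plasma exposure over time, alongside AUC0→∞, Vss and absolute oral bioavailability.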

[2] = AUC (0 to infinity) in CD1 mouse at 4 mg/kg, iv; format: ADME, organism-based; design: time infinity, dose 4 mg/kg, route intravenous; conditions: plasma
How it was run: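 CD-1 mice received a single dose by the iv or oral route. AUC from 0 to infinity was reported with terminal half-life, Vss, clearance and absolute oral bioavailability.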

[3] = Volume of distribution at steady state in CD1 mouse at 4 mg/kg, iv; format: ADME, organism-based; design: dose 4 mg/kg, route intravenous; conditions: in vivo, read-out: Vdss
How it was run: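 Single-dose pharmacokinetics after iv or oral administration in female Sprague–Dawley rats and in CD-1 mice; plasma exposure (AUC0–∞) used to derive steady-state volume of distribution, clearance, terminal half-life and absolute oral bioavailability.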

[4] = Clearance in CD1 mouse at 4 mg/kg, iv; format: ADME, organism-based; design: dose 4 mg/kg, route intravenous; conditions: in vivo; how it was run: as §1
Caspase-8 (Homo sapiens) = Caspase-8 (Homo sapiens) (UniProt Q14790); assay: Inhibition of human caspase 8 at 10 uM
[5] = molecular target: Dipeptidyl peptidase 4 (Homo sapiens) (UniProt P27487); assay: Inhibition of human DPP4 at 10 uM
[6] = molecular target: Endothelin-converting enzyme 1 (Homo sapiens) (UniProt P42892); assay: Inhibition of human ECE1 at 10 uM
[7] = molecular target: Neprilysin (Homo sapiens) (UniProt P08473); assay: Inhibition of human NEP at 10 uM
Sus scrofa [8] = organism: Sus scrofa; assay: Inhibition of pig pepsin at 10 uM
[9] = molecular target: Plasminogen (Homo sapiens) (UniProt P00747); assay: Inhibition of human plasmin at 10 uM
[10] = Inhibition of chymotrypsin-like activity of human erythrocyte 20S proteasome
How it was run: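 Isolated 20S proteasome purified from human erythrocytes was tested in a fluorimetric kinetic assay of chymotrypsin-like activity. Potency is reported as IC50.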

[11] = Inhibition of bovine alpha chymotrypsin; design: species or system Bos taurus
[12] = Oral bioavailability in CD1 mouse at 10 mg/kg; format: ADME, organism-based; conditions: in vivo
How it was run: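 CD-1 mice given a single iv dose (4 mg/kg) and a single oral (po) dose (10 mg/kg). Plasma AUC0-∞ was measured, and absolute oral bioavailability F (%) was calculated from the oral versus iv exposure.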

Cytochrome P450 2D6 = Cytochrome P450 2D6 (Homo sapiens, UniProt P10635); assay: Inhibition of human recombinant CYP2D6 upto 30 uM; format: ADME; conditions: recombinant enzyme
How it was run: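 Recombinant human P-450 isoforms (1A2, 2C9, 2C19, 2D6) with fluorescent P-450 substrates; tested at concentrations up to 30 µM to gauge inhibition.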

[13] = molecular target: Calpain-1 catalytic subunit (Homo sapiens) (UniProt P07384); assay: Inhibition of human calpain 1 at 10 uM
[14] = molecular target: Cathepsin B (Homo sapiens) (UniProt P07858); assay: Inhibition of human cathepsin B at 10 uM
[15] = molecular target: Cathepsin E (Homo sapiens) (UniProt P14091); assay: Inhibition of human cathepsin E at 10 uM
Cathepsin G = Cathepsin G (Homo sapiens, UniProt P08311); assay: Inhibition of human cathepsin G
[16] = molecular target: Cathepsin Z (Homo sapiens) (UniProt Q9UBR2); assay: Inhibition of human cathepsin Z at 10 uM
[17] = Inhibition of human chymotrypsin
How it was run: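 Cross-reactivity was tested against human pancreas α-chymotrypsin using a fluorogenic specific substrate. Results are expressed as IC50.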

[18] = molecular target: Coagulation factor X (Homo sapiens) (UniProt P00742); assay: Inhibition of human factor 10a at 10 uM
[19] = molecular target: Protease (Human immunodeficiency virus 1) (UniProt Q9YQ12); assay: Inhibition of HIV1 protease at 10 uM
[20] = molecular target: 72 kDa type IV collagenase (Homo sapiens) (UniProt P08253); assay: Inhibition of human MMP2 at 10 uM
Caspase-2 (Homo sapiens) = Caspase-2 (Homo sapiens) (UniProt P42575); assay: Inhibition of human caspase 2 at 10 uM
Renin (Homo sapiens) = Renin (Homo sapiens) (UniProt P00797); assay: Inhibition of human renin at 10 uM
Sus scrofa [21] = organism: Sus scrofa; assay: Inhibition of pig pancreatic elastase 1 at 10 uM
[22] = molecular target: Disintegrin and metalloproteinase domain-containing protein 17 (Homo sapiens) (UniProt P78536); assay: Inhibition of human TACE at 10 uM
[23] = Metabolic stability in rat liver microsomes; format: ADME, Microsome
[24] = Metabolic stability in human liver microsomes; format: ADME, Microsome
[25] = Protein binding in mouse plasma; format: ADME, cell-free; conditions: read-out: PPB (converted)

Cathepsin Z (Homo sapiens), sequence (Q9UBR2 whole entry): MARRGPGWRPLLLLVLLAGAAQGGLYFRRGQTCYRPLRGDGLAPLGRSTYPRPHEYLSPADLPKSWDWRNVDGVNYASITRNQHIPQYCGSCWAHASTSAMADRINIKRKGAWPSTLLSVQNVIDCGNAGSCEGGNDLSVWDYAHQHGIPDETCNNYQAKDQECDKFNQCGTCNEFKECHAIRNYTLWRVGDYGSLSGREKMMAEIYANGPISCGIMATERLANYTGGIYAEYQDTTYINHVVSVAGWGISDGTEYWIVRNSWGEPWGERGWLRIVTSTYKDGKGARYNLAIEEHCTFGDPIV
Caspase-2 (Homo sapiens), sequence (P42575 170-325 limits assumed): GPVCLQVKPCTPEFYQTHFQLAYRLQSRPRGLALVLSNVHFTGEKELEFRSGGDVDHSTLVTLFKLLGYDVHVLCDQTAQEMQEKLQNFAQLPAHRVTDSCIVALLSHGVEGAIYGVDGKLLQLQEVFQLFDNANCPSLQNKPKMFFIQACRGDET
Caspase-2 (Homo sapiens), sequence (P42575 334-452 limits assumed): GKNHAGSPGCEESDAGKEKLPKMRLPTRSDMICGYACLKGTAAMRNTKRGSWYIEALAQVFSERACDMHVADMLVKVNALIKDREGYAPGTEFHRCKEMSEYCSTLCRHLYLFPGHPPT
Disintegrin and metalloproteinase domain-containing protein 17 (Homo sapiens), sequence (P78536 whole entry, the tested form may be a part): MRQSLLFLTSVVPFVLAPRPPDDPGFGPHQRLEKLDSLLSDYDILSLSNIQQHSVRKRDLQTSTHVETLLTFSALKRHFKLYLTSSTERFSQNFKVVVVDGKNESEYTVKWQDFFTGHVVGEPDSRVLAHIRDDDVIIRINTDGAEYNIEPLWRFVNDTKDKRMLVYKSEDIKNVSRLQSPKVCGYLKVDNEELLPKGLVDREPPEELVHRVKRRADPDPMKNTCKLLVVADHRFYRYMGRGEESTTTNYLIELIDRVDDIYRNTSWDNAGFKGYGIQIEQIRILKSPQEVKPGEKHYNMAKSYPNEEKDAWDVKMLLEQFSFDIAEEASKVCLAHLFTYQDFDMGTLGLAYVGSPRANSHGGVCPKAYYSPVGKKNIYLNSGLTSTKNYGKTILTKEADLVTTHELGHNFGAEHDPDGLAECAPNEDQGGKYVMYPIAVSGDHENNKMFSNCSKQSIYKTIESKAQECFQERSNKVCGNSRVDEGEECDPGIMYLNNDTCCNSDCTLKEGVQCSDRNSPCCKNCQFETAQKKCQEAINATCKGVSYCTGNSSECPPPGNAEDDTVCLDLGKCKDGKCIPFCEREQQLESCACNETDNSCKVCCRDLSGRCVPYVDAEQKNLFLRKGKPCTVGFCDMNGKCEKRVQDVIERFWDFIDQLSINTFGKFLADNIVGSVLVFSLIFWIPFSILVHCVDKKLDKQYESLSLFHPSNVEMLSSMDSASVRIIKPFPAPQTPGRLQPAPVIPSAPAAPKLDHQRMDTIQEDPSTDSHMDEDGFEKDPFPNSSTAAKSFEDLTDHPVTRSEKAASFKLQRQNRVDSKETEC
Calpain-1 catalytic subunit (Homo sapiens), sequence (P07384 whole entry): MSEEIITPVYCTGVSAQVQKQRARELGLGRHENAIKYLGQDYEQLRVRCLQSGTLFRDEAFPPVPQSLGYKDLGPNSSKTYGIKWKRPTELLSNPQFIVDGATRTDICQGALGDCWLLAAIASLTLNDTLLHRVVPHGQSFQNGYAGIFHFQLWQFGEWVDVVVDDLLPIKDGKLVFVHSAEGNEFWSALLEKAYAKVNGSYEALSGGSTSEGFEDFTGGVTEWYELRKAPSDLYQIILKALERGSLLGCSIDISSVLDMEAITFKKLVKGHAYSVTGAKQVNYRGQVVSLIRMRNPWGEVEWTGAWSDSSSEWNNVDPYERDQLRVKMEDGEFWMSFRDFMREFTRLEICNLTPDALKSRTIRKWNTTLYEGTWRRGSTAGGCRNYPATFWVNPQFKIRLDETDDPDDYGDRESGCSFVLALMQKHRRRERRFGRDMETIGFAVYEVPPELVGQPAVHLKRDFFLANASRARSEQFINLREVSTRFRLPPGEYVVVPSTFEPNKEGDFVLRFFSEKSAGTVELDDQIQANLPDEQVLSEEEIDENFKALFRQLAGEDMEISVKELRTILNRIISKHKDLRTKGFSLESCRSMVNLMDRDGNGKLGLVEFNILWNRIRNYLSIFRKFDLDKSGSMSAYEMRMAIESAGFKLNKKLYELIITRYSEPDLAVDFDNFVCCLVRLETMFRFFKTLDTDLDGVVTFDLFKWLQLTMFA
Endothelin-converting enzyme 1 (Homo sapiens), sequence (P42892 whole entry): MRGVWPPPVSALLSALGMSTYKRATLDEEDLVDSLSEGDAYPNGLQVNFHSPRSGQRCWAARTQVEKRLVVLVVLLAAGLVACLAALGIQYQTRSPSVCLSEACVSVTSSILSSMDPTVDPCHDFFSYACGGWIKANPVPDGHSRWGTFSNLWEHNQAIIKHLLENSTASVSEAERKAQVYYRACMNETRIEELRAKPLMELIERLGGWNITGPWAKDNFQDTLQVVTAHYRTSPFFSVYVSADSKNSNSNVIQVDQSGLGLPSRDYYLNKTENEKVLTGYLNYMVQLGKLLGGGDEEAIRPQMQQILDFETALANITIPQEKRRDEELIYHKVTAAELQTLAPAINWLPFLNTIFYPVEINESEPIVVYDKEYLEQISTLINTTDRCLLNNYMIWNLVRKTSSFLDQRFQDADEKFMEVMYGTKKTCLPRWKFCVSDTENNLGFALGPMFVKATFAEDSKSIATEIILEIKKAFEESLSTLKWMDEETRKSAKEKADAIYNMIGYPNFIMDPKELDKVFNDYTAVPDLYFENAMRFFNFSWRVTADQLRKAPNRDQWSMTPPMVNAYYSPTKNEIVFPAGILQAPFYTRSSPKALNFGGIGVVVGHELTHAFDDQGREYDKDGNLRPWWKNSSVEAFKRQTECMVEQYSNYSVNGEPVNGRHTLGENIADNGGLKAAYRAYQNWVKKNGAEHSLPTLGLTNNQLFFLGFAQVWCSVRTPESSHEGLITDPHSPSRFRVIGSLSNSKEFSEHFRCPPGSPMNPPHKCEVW
Coagulation factor X (Homo sapiens), sequence (P00742 41-179 limits assumed): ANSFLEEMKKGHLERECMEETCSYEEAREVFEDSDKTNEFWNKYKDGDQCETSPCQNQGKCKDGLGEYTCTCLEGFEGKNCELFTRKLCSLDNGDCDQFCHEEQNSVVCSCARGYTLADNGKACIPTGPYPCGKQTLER
Coagulation factor X (Homo sapiens), sequence (P00742 235-488 limits assumed): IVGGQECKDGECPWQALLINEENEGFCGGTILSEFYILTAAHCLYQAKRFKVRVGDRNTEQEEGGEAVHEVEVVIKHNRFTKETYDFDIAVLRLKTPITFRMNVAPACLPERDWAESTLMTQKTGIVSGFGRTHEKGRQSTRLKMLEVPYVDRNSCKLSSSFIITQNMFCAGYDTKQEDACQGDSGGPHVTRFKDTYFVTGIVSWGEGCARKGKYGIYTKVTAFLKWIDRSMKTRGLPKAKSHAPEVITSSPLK
Neprilysin (Homo sapiens), sequence (P08473 whole entry): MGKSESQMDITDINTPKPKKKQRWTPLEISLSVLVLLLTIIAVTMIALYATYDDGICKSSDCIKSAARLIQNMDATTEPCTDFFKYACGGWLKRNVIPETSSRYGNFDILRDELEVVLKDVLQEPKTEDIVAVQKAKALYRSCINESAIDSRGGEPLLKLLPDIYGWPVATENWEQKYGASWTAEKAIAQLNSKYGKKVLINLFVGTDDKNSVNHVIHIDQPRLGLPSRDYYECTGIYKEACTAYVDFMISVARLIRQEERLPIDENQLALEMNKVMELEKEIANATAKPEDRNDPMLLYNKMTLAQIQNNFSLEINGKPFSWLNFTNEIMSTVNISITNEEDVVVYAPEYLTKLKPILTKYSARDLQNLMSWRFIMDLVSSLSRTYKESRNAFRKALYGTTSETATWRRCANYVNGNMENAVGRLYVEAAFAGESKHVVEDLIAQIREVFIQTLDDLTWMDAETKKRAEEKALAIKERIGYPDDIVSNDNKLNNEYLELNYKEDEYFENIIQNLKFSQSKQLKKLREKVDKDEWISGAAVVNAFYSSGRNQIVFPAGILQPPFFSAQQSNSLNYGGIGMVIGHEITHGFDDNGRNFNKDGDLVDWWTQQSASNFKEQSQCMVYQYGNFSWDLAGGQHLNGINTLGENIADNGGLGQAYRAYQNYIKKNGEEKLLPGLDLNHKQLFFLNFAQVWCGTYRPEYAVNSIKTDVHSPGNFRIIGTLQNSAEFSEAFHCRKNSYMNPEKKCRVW
Dipeptidyl peptidase 4 (Homo sapiens), sequence (P27487 whole entry, looked up): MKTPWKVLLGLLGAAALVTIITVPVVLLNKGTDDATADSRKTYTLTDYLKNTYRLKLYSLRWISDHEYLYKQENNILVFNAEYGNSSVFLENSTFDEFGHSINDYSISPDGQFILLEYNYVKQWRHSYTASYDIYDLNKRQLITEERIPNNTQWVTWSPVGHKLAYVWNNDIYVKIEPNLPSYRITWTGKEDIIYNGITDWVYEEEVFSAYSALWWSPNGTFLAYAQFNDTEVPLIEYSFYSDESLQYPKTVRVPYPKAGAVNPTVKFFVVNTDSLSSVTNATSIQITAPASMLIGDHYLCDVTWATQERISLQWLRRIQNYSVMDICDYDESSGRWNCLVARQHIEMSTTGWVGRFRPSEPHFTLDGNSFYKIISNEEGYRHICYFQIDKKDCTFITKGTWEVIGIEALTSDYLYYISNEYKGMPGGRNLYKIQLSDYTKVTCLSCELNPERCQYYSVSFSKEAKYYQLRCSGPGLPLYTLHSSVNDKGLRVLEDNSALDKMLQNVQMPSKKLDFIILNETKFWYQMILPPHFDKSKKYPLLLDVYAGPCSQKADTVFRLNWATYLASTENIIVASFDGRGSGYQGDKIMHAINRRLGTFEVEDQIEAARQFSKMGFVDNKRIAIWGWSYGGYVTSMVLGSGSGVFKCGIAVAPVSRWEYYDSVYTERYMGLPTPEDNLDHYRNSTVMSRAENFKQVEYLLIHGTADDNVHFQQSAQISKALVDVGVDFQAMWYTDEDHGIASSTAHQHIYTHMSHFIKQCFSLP
Protease (Human immunodeficiency virus 1), sequence (Q9YQ12 as listed by the source): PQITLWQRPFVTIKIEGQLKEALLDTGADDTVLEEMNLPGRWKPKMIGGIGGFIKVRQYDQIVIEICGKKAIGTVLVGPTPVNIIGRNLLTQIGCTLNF

Molecule `CC(C)C[C@H](NC(=O)[C@@H](NC(=O)c1cccc(-c2ccccc2)n1)[C@@H](C)O)B(O)O` [DELANZOMIB] has a half-life [1] of 900 min, an AUC(0-inf) [2] of 2910 ng·h/mL and a Vd [3] of 10.3 L/kg. It also gave a clearance [4] of 23.3 mL/min/kg, an inhibition (Caspase-8 (Homo sapiens)) of -2% and an inhibition [5] of -5%. For the same molecule, the inhibition [6] was 21%, the inhibition [7] was 12% and the inhibition (Sus scrofa [8]) was -5%. For the same molecule, the inhibition [9] was -1%, the IC50 [10] was 3.8 nM and the IC50 [11] was 1500 nM. The bioavailability [12] was 39%, the Activity (Cytochrome P450 2D6) was “Not Active” and the inhibition [13] was 0%. For the same molecule, the inhibition [14] was 7%, the inhibition [15] was -3% and the IC50 (Cathepsin G) was 2110 nM. For the same molecule, the inhibition [16] was 5%, the IC50 [17] was 5330 nM and the inhibition [18] was -2%. It also gave an inhibition [19] of 1%, an inhibition [20] of -5% and an inhibition (Caspase-2 (Homo sapiens)) of 1%. For the same molecule, the inhibition (Renin (Homo sapiens)) was -3%, the inhibition (Sus scrofa [21]) was -6% and the inhibition [22] was 1%. It also gave a half-life [23] of 15 min, a half-life [24] greater than 40 min and a fraction unbound [25] of 0.001.
